# Results taken from ChEMBL document CHEMBL1136736, “In vitro and in vivo antitumor properties of tetrakis((trishydroxy- methyl)phosphine)gold(I) chloride” (J Med Chem, 2003).
# What was measured:
# Format in all cases: functional, cell-based
# AGS [1] = experiment: Growth inhibition of AGS cell line at 13.72 nM derived from human gastric carcinoma; conditions: Stomach
# Procedure, shortened: (§1)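 Tumor cells were exposed to the compound added as a methanol solution and cultured in a 5% CO2 incubator for 7 days (4 days for some table entries). Cells were counted, and percent growth inhibition = (mean control count − mean treated count)/mean control count × 100.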
# HCT-15 [2] = experiment: Growth inhibition of HCT-15 cell line at 0.54 nM derived from human colon carcinoma; procedure, shortened: as §1
# AGS [3] = experiment: Growth inhibition of AGS cell line at 0.54 nM derived from human gastric carcinoma; conditions: Stomach; procedure, shortened: as §1
# PC-3 = experiment: Growth inhibition of PC-3 cell line at 13.72 nM derived from prostate cancer; conditions: Homo sapiens; procedure, shortened: as §1
# LNCaP [4] = experiment: Growth inhibition of LNCaP cell line at 13.72 nM derived from prostate cancer; conditions: Homo sapiens; procedure, shortened: as §1
# HCT-15 [5] = experiment: Growth inhibition of HCT-15 cell line at 13.72 nM derived from human colon carcinoma; procedure, shortened: as §1
# LNCaP [6] = experiment: Growth inhibition of LNCaP cell line at 2.74 nM derived from prostate cancer; conditions: Homo sapiens; procedure, shortened: as §1
# AGS [7] = experiment: Growth inhibition of AGS cell line at 2.74 nM derived from human gastric carcinoma; conditions: Stomach; procedure, shortened: as §1
# HCT-15 [8] = experiment: Growth inhibition of HCT-15 cell line at 2.74 nM derived from human colon carcinoma; procedure, shortened: as §1
# LNCaP [9] = experiment: Growth inhibition of LNCaP cell line at 0.54 nM derived from prostate cancer; conditions: Homo sapiens; procedure, shortened: as §1
substance,measurement,setting,value
TETRAKIS((TRISHYDROXYMETHYL) PHOSPHINE)GOLD(I) CHLORIDE,inhibition,AGS [1],59.5%
same,inhibition,HCT-15 [2],22.5%
same,inhibition,AGS [3],10.2%
same,inhibition,PC-3,27%
same,inhibition,LNCaP [4],83.9%
same,inhibition,HCT-15 [5],87.5%
same,inhibition,LNCaP [6],59.2%
same,inhibition,AGS [7],17.4%
same,inhibition,HCT-15 [8],58.3%
same,inhibition,LNCaP [9],47.4%
